This is a sample that favours compounds with a hit; in the whole collection about 4.9% have one here.
APP 5'UTR act: activates APP 5'UTR luciferase reporter | hit rate 1% among 190,000 | AID 1276 | activation, % at 2 µM | SH-SY5Y APP 5'UTR luciferase reporter, luminescence; zero percent = DMSO vehicle wells;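 active means activation above a set limit, based on mean plus 3 SD of controls, cut at about 140% in these data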
STAT1 inh: reduces IFN-gamma driven STAT1 reporter signal; NIH 3T3 STAT1-luciferase reporter, luminescence; inhibition, % at 5.5 µM; hit rate 0.35% among 200,000; AID 920;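 active means inhibition above a set limit, the mean inhibition across all tested compounds plus 3 SD, cut at about 34% in these data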
STAT1 act: STAT1 signaling activation | NIH 3T3 STAT1-luciferase reporter, IFN-gamma, luminescence; 100% = IFN-gamma alone, no compound | activation (% of control), % at 5.5 µM | hit rate 2.6% among 200,000 | AID 932;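 active means activation above the screen-wide mean activation plus 3 SD, cut at about 130% in these data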
STAT3 act: activators of IL-6 induced STAT3 signaling | U3A cells, IL-6 STAT3-luciferase reporter, luminescence; 100% = signal with IL-6 EC80 alone | AID 871 | hit rate 0.91% among 190,000 | activation (% of control), % at 5.6 µM;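 active means activation above the screen-wide mean of compound activation plus 3 SD, cut at about 130% in these data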
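Material: STAT3-luciferase reporter U3A cells; Probe or stimulus: IL-6 (33 ng/mL); Incubation: compound pre-incubation 1 h before IL-6, then 6 h stimulation at 37 °C; Technique: luminescence from STAT3-driven luciferase reporter; Evaluation: % activation versus median of IL-6-stimulated wells; Controls: IL-6-only high control.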
STAT3 blocker: inhibitors of IL-6 induced STAT3 signaling | U3A cells, IL-6 STAT3-luciferase reporter, luminescence; host cell line lacks STAT1 | inhibition, % at 5.5 µM | hit rate 0.89% among 190,000;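 active means inhibition above the mean inhibition across all screened compounds plus 3 SD, cut at about 44% in these data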
NF-kB expr up: compounds increasing NF-kB expression in human neuronal cells; NF-kB reporter expression; hits give high values; fold change at 12.5 µM; hit rate 1.6% among 190,000; AID 1239; in the data active means fold change above about 3.3
Hits are given with their value; i = inactive; nt = no result given.

SMILES	APP 5'UTR act	STAT1 inh	STAT1 act	STAT3 act	STAT3 blocker	NF-kB expr up
C=CCOC(=O)c1[nH]c2c(c1C)C(=O)CC(c1ccco1)C2 (configuration not stated)	i	i	i	i	i	4.68
CCOC(=O)/C(C#N)=C\N(C)C	i	i	i	i	i	i
Nn1cnnc1SCC(=O)Nc1ccc2c(c1)OCO2	i	i	i	i	i	i
COc1ccccc1C(=O)Nc1ccc2c(c1)OCO2	i	i	132	i	i	i
COC(=O)c1ccc(CSCC(=O)Nc2ccccc2)cc1	i	i	i	i	i	i
Nc1nccc(-c2ccc(-n3cnc4ccccc43)cc2)n1	i	i	i	133	i	i
Cc1ccc(NC(=O)N2CCCc3ccccc32)cc1	i	i	i	i	i	i
CCOC(=O)c1sc(N/N=C/c2cccc(C)c2)nc1C	i	i	130	i	i	i
O=C(NCCc1c[nH]c2ccccc12)[C@@H]1C[C@H]1[C@@H](NP(=O)(c1ccccc1)c1ccccc1)c1ccccc1	i	i	i	i	i	i
CCSCCOC(=O)C1=C(C)NC2=C(C(=O)CCC2)C1c1coc2ccccc2c1=O (configuration not stated)	i	i	i	144	i	i
NC(=O)C1CCN(C(=O)Nc2ccccc2)CC1	i	i	i	i	i	i
C/C(=N/NC(=O)Cc1cccs1)c1ccco1	i	i	i	i	i	i
O=C(NC1CC1)C1CCN(C2CCN(C(=O)CC3=CCCCC3)CC2)CC1	i	i	i	i	i	i
CCNS(=O)(=O)c1ccc(CCC(=O)NCCC2=CCCCC2)cc1	i	i	i	i	i	i
O=C(Nc1nnc(-c2ccco2)o1)c1ccc([N+](=O)[O-])s1	i	i	i	i	i	i
O=C(CSc1ncc(-c2ccc(F)cc2)n1Cc1ccco1)Nc1ccc2c(c1)OCO2	i	i	138	i	i	i
COC(=O)c1c(NC(=O)CN2CCN(C(=O)c3ccco3)CC2)c2c(C)cccc2n1C	i	i	i	i	i	i
O=C1NC(c2ccccn2)Nc2sc3c(c21)CCC3 (configuration not stated)	i	i	i	i	i	5
O=C(NCCc1nnc2ccc(NCc3cccnc3)nn12)c1ccccc1F	i	i	i	i	i	i
Nc1ccc(C#Cc2ccccc2)cc1	i	i	130.4	i	i	i
COC(=O)c1ccc(N=NN2CCCCC2)cc1	151	i	140	i	i	3.3
CC1CCC/C(=N\NC(=S)Nc2ccccc2)C1 (configuration not stated)	i	i	i	i	i	i
Cn1cccc1C(=O)OCc1csc(-c2ccccc2)n1	150	i	134	i	i	5.8
Cc1ccc(OCc2csc(N)n2)cc1	i	i	131	i	i	i
O=c1c2c(nc3cc(-c4cccc(Cl)c4)[nH]n13)CCC2	143.1	i	135.0	i	i	5.44
SMILES	APP 5'UTR act	STAT1 inh	STAT1 act	STAT3 act	STAT3 blocker	NF-kB expr up
Cc1ccc(C(=O)NCC(=O)NCC(=O)OCC(=O)c2cccs2)cc1	i	i	i	i	i	i
CCc1ccc(NC(=O)C(=O)NCc2ccccn2)cc1	i	i	132	i	i	i
Nc1c(C(=O)c2ccc(Cl)cc2)sc2nc3c(cc12)CCC3	135.2	i	i	i	i	i
COc1ccc2sc(NC(=O)c3ccco3)nc2c1	i	38	i	i	84	i
O=C(c1cnn(-c2ccccc2)c1)c1ccccc1O	184	i	i	i	i	9.5
CC(C)(C)C(=O)COc1ccccc1[N+](=O)[O-]	i	i	i	i	i	i
OC(CNCc1ccccc1)Cn1ccc2ccccc21 (configuration not stated)	i	i	i	i	i	i
NC(=O)C1(N2CCCCC2)CCN(c2nc(-c3ccc(Br)cc3)cs2)CC1	i	i	i	i	i	i
COc1cccc(-c2cn3nc(C)c(C)nc3n2)c1	141	i	i	i	i	i
CC(=O)Nc1sc2c(c1C#N)CCCCC2	i	i	i	i	i	i
Cn1c(N)c(C(=O)COC(=O)[C@@H]2CCCN2S(=O)(=O)c2ccc(Cl)cc2)c(=O)n(C)c1=O	i	i	i	i	i	i
O=C(COc1ccc(Cl)cc1)Nc1ccc2c(c1)CCC2	i	i	i	i	i	i
CCc1ccc(-n2c(=O)c3c(C)c(C)sc3n(CC(=O)NCC3CCCO3)c2=O)cc1 (configuration not stated)	i	i	i	i	i	i
Cc1cnc(NC(=O)c2ccncc2)s1	i	i	i	i	i	i
COc1cc(-c2nnc(CSc3nnc(Nc4ccc(Oc5ccccc5)cc4)s3)o2)cc(OC)c1OC	i	i	i	i	i	i
Cc1cc(C)n(-c2ccc(C(=O)Nc3cc(S(=O)(=O)N(C)C)ccc3Cl)cc2)n1	i	i	i	i	i	i
COc1ccc(C(=O)Cc2cc(OC)c(OC)cc2[N+](=O)[O-])c(OC)c1	i	i	i	i	i	i
CCCC(=O)Nc1cc(=O)n(C)c(=O)n1C	i	i	i	i	i	i
COC(=O)N/N=C(\C)c1ccco1	i	i	i	i	i	i
CCOc1ccc(C(=O)NC2=NCCS2)cc1	i	i	138.9	i	i	i
O=C(/C=C/Nc1ccc(Br)cc1F)c1ccccc1	140	47	i	i	90	i
O=C1C(=C(O)c2ccccc2)C(=O)c2ccccc21	i	i	i	i	i	i
COc1ccc(C)cc1N(C(=O)c1cccc(F)c1)c1nc2ccccc2s1	i	i	i	134	i	i
CCOc1ccc2nc(NC(=O)CSc3ccc(Cl)cc3)sc2c1	i	i	i	i	i	i
COc1ccccc1C(=O)Nc1ccccn1	i	i	132	i	i	i
SMILES	APP 5'UTR act	STAT1 inh	STAT1 act	STAT3 act	STAT3 blocker	NF-kB expr up
c1cc2c(cc1-c1csc(NNC3=NCCCCC3)n1)OCCO2	i	i	144.1	i	i	i
Cc1ccc(C(=O)Nc2sc3c(c2C#N)CCCCC3)cc1C	i	i	134	i	i	i
Cc1cc(S(=O)(=O)N2CCOCC2)ccc1F	i	i	i	i	i	4.4
COC(=O)c1ccc(N=NNc2ccc(C(=O)OC)cc2)cc1	i	i	148	i	i	3.5
O=C(Nc1nc2c(s1)CCCC2)c1cccnc1	i	i	139.0	i	i	4.05
COC(=O)c1sc(S(=O)(=O)Nc2ccc(Br)cc2)c(C(=O)OC)c1C	i	i	i	i	i	i
Cc1cc(C)n(-c2ccc(C(=O)NC3CCCCC3)cc2)n1	i	i	i	i	i	i
Nc1ccc(-c2nc3cc(N)ccc3s2)cc1	185.5	i	i	i	i	5.34
C=CCn1c(SCCN2CCCC2)nc2c([nH]c3ccccc32)c1=O	i	i	i	i	i	i
CN(CC(=O)Nc1nc2ccccc2s1)S(=O)(=O)c1ccc(Br)cc1	nt	i	i	134	i	i

Source: PubChem
